Measured values from ChEMBL document CHEMBL2069181, “In vitro and in vivo trypanosomicidal activity of pyrazole-containing macrocyclic and macrobicyclic polyamines: their action on acute and chronic phases of Chagas disease” (J Med Chem, 2012).
Activity calls are given as the source filed them.

What was measured:
Trypanosoma cruzi [1] = assay: Trypanosomicidal activity against Trypanosoma cruzi SN3 epimastigote after 72 hrs by hemocytometric analysis; type: functional, organism-based; conditions: SN3, 72 h
Procedure, shortened: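 Exponential-phase SN3 epimastigotes (Grace's medium, 10% FBS, 28 °C) seeded at 5 × 10^4 parasites/well with compounds dissolved in MTL at 1, 10, 25, 50, 100 μM.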

Trypanosoma cruzi [2] = assay: Trypanosomicidal activity against Trypanosoma cruzi SN3 anexic amastigote after 48 hrs by hemocytometric analysis; type: functional, organism-based; conditions: SN3, 48 h
Procedure, shortened: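 Axenic amastigotes obtained from epimastigotes after 3 days in supplemented M199 (10% FCS, pH 5.4, 37 °C).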

Trypanosoma cruzi [3] = assay: Trypanosomicidal activity against Trypanosoma cruzi SN3 amastigote infected in Vero cells after 72 hrs by Giemsa staining method; type: functional, organism-based
Procedure, shortened: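 Vero cells seeded at 1 × 10^4/well on coverslips, grown 2 days, infected with metacyclic forms (10:1) for 24 h, washed, then treated at 1–100 μM for 72 h in RPMI/10% FBS. Amastigote reduction scored on methanol-fixed Giemsa-stained slides; four determinations; IC50.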

Vero = assay: Cytotoxicity against African green monkey Vero cells assessed as cell viability after 72 hrs by flow cytometric analysis; type: cell-based; conditions: Chlorocebus sabaeus
Procedure, shortened: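 Vero cells grown in RPMI with 10% inactivated FBS at 37 °C, 5% CO2, seeded at 1 × 10^5 cells/mL, grown 2 days, then exposed to 1–100 μM compound for 72 h. Viability measured by flow cytometry; IC50 by linear regression.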

[4] = Selectivity index, ratio of IC50 for Vero cells to IC50 for Trypanosoma cruzi epimastigote; type: toxicity, cell-based; conditions: monkey, Vero cells versus Trypanosoma cruzi epimastigotes; read-out: Ratio IC50
[5] = Selectivity index, ratio of IC50 for Vero cells to IC50 for Trypanosoma cruzi anexic amastigote; type: toxicity, cell-based; conditions: monkey, Vero cells versus Trypanosoma cruzi axenic amastigotes; read-out: Ratio IC50
[6] = Selectivity index, ratio of IC50 for Vero cells to IC50 for Trypanosoma cruzi intracellular amastigote infected in Vero cells; type: toxicity, cell-based; conditions: monkey; read-out: Ratio IC50
Trypanosoma cruzi [7] = assay: Trypanosomicidal activity against Trypanosoma cruzi infected in Vero cells assessed as reduction in rate of infection after 10 days by Giemsa staining method; type: functional; parameters: scale not given: the % may be the effect or the level left
Procedure, shortened: (§1)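 Vero cells infected with metacyclic forms (10:1); compounds at IC25 added at infection for 12 h at 37 °C, then washed out and cultures grown 10 days with medium renewed every 48 h. Infected cells and amastigotes per cell counted in >100 host cells on Giemsa-stained slides; trypomastigotes in medium counted; mean of four determinations.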

Trypanosoma cruzi [8] = assay: Trypanosomicidal activity against Trypanosoma cruzi infected in Vero cells assessed as reduction in amastigotes per infected Vero cells after 6 days by Giemsa staining method; type: functional; parameters: scale not given: the % may be the effect or the level left
Trypanosoma cruzi [9] = assay: Trypanosomicidal activity against Trypanosoma cruzi infected in Vero cells assessed as reduction in trypomastigotes in culture medium after 10 days by Giemsa staining method; type: functional; parameters: scale not given: the % may be the effect or the level left; procedure, shortened: as §1
[10] = Inhibition of Trypanosoma cruzi epimastigotes Fe-SOD by NBT reduction assay
Procedure, shortened: (§2)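 Enzyme from epimastigotes grown without FBS (excreted Fe-SOD), sonicated in STE buffer pH 7.8, centrifuged, supernatant protein by Bradford; human erythrocyte CuZn-SOD for comparison. NBT reduction by superoxide (Beyer–Fridovich): methionine, NBT, Triton X-100, riboflavin, homogenate plus compound; A560 read before and after 10 min UV illumination with stirring. Five separate determinations; Newman–Keuls test against control.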

Mus musculus [11] = assay: Toxicity in BALB/c mouse liver infected with Trypanosoma cruzi assessed as granulomas with limphocitic infiltration at 5 mg/kg, ip after 120 days postinfection by Histopathological analysis; type: organism-based; parameters: dose 5 mg/kg, route intraperitoneal; conditions: in vivo, 2880 h
Procedure, shortened: (§3)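 Livers removed at 120 days postinfection, fixed in 10% buffered formalin, paraffin-embedded, 4–5 μm sections stained with H&E and Masson's trichrome. Blinded scoring of at least 30 fields per slide, 0 (none) to 5 (severe).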

Mus musculus [12] = assay: Toxicity in BALB/c mouse liver infected with Trypanosoma cruzi assessed as delocalized hepatic destruction at 5 mg/kg, ip after 120 days postinfection by Histopathological analysis; type: organism-based; parameters: dose 5 mg/kg, route intraperitoneal; conditions: in vivo, 2880 h; procedure, shortened: as §3
Mus musculus [13] = assay: Toxicity in BALB/c mouse liver infected with Trypanosoma cruzi assessed as blood vessels with thickened walls at 5 mg/kg, ip after 120 days postinfection by Histopathological analysis; type: organism-based, Blood vessel; parameters: dose 5 mg/kg, route intraperitoneal; conditions: in vivo, 2880 h; procedure, shortened: as §3
Mus musculus [14] = assay: Toxicity in BALB/c mouse liver infected with Trypanosoma cruzi assessed as lymphocytic infiltrations in portal tracts at 5 mg/kg, ip after 120 days postinfection Histopathological analysis; type: organism-based; parameters: dose 5 mg/kg, route intraperitoneal; conditions: in vivo, 2880 h; procedure, shortened: as §3
Mus musculus [15] = assay: Toxicity in BALB/c mouse liver infected with Trypanosoma cruzi assessed as intestinal hemorrhage at 5 mg/kg, ip after 120 days postinfection by Histopathological analysis; type: organism-based; parameters: dose 5 mg/kg, route intraperitoneal; conditions: in vivo, 2880 h; procedure, shortened: as §3
Mus musculus [16] = assay: Toxicity in BALB/c mouse liver infected with Trypanosoma cruzi assessed as hepatic destruction in portal tracts at 5 mg/kg, ip after 120 days postinfection by Histopathological analysis; type: organism-based; parameters: dose 5 mg/kg, route intraperitoneal; conditions: in vivo, 2880 h; procedure, shortened: as §3
Mus musculus [17] = assay: Toxicity in BALB/c mouse liver infected with Trypanosoma cruzi assessed as necrotic cells in portal tracts at 5 mg/kg, ip after 120 days postinfection by Histopathological analysis; type: organism-based; parameters: dose 5 mg/kg, route intraperitoneal; conditions: in vivo, 2880 h; procedure, shortened: as §3
Trypanosoma cruzi [18] = assay: Trypanosomicidal activity against Trypanosoma cruzi epimastigotes assessed as intense vacuolization of protozoan cells by TEM analysis; type: functional, organism-based
Trypanosoma cruzi [19] = assay: Trypanosomicidal activity against Trypanosoma cruzi epimastigotes assessed as very electron dense protozoan cells by TEM analysis; type: functional, organism-based
Trypanosoma cruzi [20] = assay: Trypanosomicidal activity against Trypanosoma cruzi epimastigotes assessed as distorted shape of protozoan cells by TEM analysis; type: functional, organism-based
Trypanosoma cruzi [21] = assay: Inhibition of Trypanosoma cruzi epimastigotes Fe-SOD at 50 ug/ml by NBT reduction assay; procedure, shortened: as §2
Trypanosoma cruzi [22] = assay: Inhibition of Trypanosoma cruzi epimastigotes Fe-SOD at 25 ug/ml by NBT reduction assay; procedure, shortened: as §2
Trypanosoma cruzi [23] = assay: Antitrypanosomal activity against Trypanosoma cruzi infected in BALB/c mouse assessed as reduction in parasitemia at 1 mg/kg, ip dosed for 5 days measured on day 30 post infection; type: functional; parameters: scale not given: the % may be the effect or the level left; conditions: route intraperitoneal
Procedure, shortened: (§4)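 Female BALB/c mice infected with trypomastigotes, dosed ip at 1 mg/kg/day on days 5–10 postinfection; vehicle controls. Mandibular vein blood (5 μL) diluted in citrate/lysis buffer pH 7.2; parasites counted under immersion objective every 2 days from day 5 to 30, as parasites/mL.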

Trypanosoma cruzi [24] = assay: Antitrypanosomal activity against Trypanosoma cruzi infected in BALB/c mouse assessed as reduction in trypomastigotes at 1 mg/kg, ip dosed for 5 days measured on day 14 post infection; type: functional, organism-based; parameters: dose 1 mg/kg; procedure, shortened: as §4
Trypanosoma cruzi [25] = assay: Antitrypanosomal activity against Trypanosoma cruzi infected in BALB/c mouse assessed as reduction in anti-organism antibody at 1 mg/kg, ip dosed for 5 days measured on day 40 to 120 post infection; type: functional, organism-based; parameters: dose 1 mg/kg
Procedure, shortened: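 Infected female BALB/c mice given 1 mg/kg/day ip for 5 days. Serum (1:50 in PBS) on days 40 and 120 tested by ELISA against excreted epimastigote Fe-SOD antigen; absorbance 490 nm, cutoff = negative-control mean + 3 SD; change is day-120 minus day-40 absorbance.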

Trypanosoma cruzi [26] = assay: Trypanosomicidal activity against Trypanosoma cruzi epimastigotes assessed as inhibition of succinate metabolite excretion after 96 hrs by NMR analysis; type: functional
Procedure, shortened: (§5)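 Epimastigotes (5 × 10^5 cells/mL) exposed to IC25 of compound for 96 h at 28 °C; supernatant after centrifugation analysed by 1H NMR with DSS reference, compared against untreated cultures.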

Trypanosoma cruzi [27] = assay: Trypanosomicidal activity against Trypanosoma cruzi epimastigotes assessed as inhibition of acetate metabolite excretion after 96 hrs by NMR analysis; type: functional; procedure, shortened: as §5
[28] = target: Superoxide dismutase [Cu-Zn], SOD1 (Homo sapiens) (UniProt P00441); assay: Activity of human erythrocyte Cu-Zn SOD by NBT reduction assay
Trypanosoma cruzi [29] = assay: Antitrypanosomal activity against Trypanosoma cruzi infected in BALB/c mouse assessed as survival rate at 1 mg/kg, ip dosed for 5 days; type: functional; conditions: 120 h, route intraperitoneal
Procedure, shortened: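 Female BALB/c mice were infected with trypomastigotes of T. cruzi SN3 strain (Colombian R. prolixus isolate). Dosing was ip at 1 mg/kg/day for 5 consecutive days, on days 5–10 postinfection. Controls were infected mice given vehicle only, plus uninfected groups. Mortality was followed over the acute phase (first 30 days) and the chronic phase (days 40–120 postinfection).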

Trypanosoma cruzi [30] = assay: Trypanosomicidal activity against Trypanosoma cruzi epimastigotes assessed as reservosomes in cytoplasm by TEM analysis; type: functional, organism-based
Trypanosoma cruzi [31] = assay: Trypanosomicidal activity against Trypanosoma cruzi epimastigotes assessed as altered nucleus by TEM analysis; type: functional, organism-based
Trypanosoma cruzi [32] = assay: Inhibition of Trypanosoma cruzi epimastigotes Fe-SOD at 10 ug/ml by NBT reduction assay; procedure, shortened: as §2
Trypanosoma cruzi [33] = assay: Trypanosomicidal activity against Trypanosoma cruzi epimastigotes assessed as inhibition of L-lactate metabolite excretion after 96 hrs by NMR analysis; type: functional; procedure, shortened: as §5
[34] = Selectivity ratio of IC50 for Trypanosoma cruzi epimastigotes Fe-SOD to IC50 for human erythrocyte Cu-Zn SOD

Superoxide dismutase [Cu-Zn], SOD1 (Homo sapiens), sequence (P00441 whole entry, looked up): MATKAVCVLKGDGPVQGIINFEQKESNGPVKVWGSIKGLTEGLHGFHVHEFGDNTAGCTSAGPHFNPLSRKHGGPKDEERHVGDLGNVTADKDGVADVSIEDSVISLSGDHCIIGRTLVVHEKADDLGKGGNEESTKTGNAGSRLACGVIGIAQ

Row | Structure (SMILES) | IC50 (Trypanosoma cruzi [1]) [µM] | IC50 (Trypanosoma cruzi [2]) [µM] | IC50 (Trypanosoma cruzi [3]) [µM] | IC50 (Vero) [µM] | selectivity ratio [4] | selectivity ratio [5] | selectivity ratio [6] | Activity (Trypanosoma cruzi [7]) [%] | Activity (Trypanosoma cruzi [8]) [%] | Activity (Trypanosoma cruzi [9]) [%] | IC50 [10] [µM] | Activity (Mus musculus [11]) | Activity (Mus musculus [12]) | Activity (Mus musculus [13]) | Activity (Mus musculus [14]) | Activity (Mus musculus [15]) | Activity (Mus musculus [16]) | Activity (Mus musculus [17]) | inhibition (Trypanosoma cruzi [21]) [%] | Activity (Trypanosoma cruzi [23]) [%] | other results
1 | Cl.c1c2n[nH]c1CNCCN1CCNCc3cc(n[nH]3)CNCCN(CCNC2)CCNCc2cc([nH]n2)CNCC1 | 1.3 | 7.2 | 6.2 | 149 | 115 | 20.7 | 24 | 74 | 50 | 70 | 30.8 | Non-toxic | Non-toxic | Non-toxic | Non-toxic | Non-toxic | Toxic | Non-toxic | 98 | 53 | Activity (Trypanosoma cruzi [18]): Active; Activity (Trypanosoma cruzi [19]): Active; Activity (Trypanosoma cruzi [20]): Active; inhibition (Trypanosoma cruzi [22]): 70%; Activity (Trypanosoma cruzi [24]): Active; Activity (Trypanosoma cruzi [25]): Active; inhibition (INH) (Trypanosoma cruzi [26]): 7%; inhibition (INH) (Trypanosoma cruzi [27]): 22%; Activity [28]: 23.4 U/mg
2 | O=C(Cn1ccnc1[N+](=O)[O-])NCc1ccccc1 [BENZNIDAZOLE] | – | 18.9 | 23.3 | – | – | – | – | 23 | 13 | 46 | – | Toxic | Toxic | Non-toxic | Non-toxic | Toxic | Toxic | Toxic | – | 26 | Activity (Trypanosoma cruzi [25]): Active; inhibition (INH) (Trypanosoma cruzi [27]): -6%; survival at 1 mg/kg (Trypanosoma cruzi [29]): 80%
3 | Cl.Cn1nc2cc1CNCCNCCNCc1cc(n(C)n1)CNCCNCCNC2 | 1.3 | 8.8 | 6.5 | 178 | 137 | 20.3 | 27.5 | 80 | 42 | 64 | 4.2 | Non-toxic | Non-toxic | Toxic | Non-toxic | Non-toxic | Non-toxic | Non-toxic | 98 | 39 | Activity (Trypanosoma cruzi [18]): Active; Activity (Trypanosoma cruzi [30]): Active; Activity (Trypanosoma cruzi [31]): Active; inhibition (Trypanosoma cruzi [22]): 70%; inhibition (Trypanosoma cruzi [32]): 75%; Activity (Trypanosoma cruzi [24]): Active; Activity (Trypanosoma cruzi [25]): Active; inhibition (INH) (Trypanosoma cruzi [26]): 70%; inhibition (INH) (Trypanosoma cruzi [27]): 15%; inhibition (INH) (Trypanosoma cruzi [33]): 58%; Ratio IC50 [34]: 23; Activity [28]: 23.4 U/mg
4 | Cl.c1ccc(Cn2nc3cc2CNCCNCCNCc2cc(n(Cc4ccccc4)n2)CNCCNCCNC3)cc1 | 16.5 | 10 | 13.8 | 195 | 11.8 | 19.5 | 14.2 | >50 | 26 | 34 | 28.7 | Toxic | Non-toxic | Toxic | Toxic | Toxic | Non-toxic | Non-toxic | 98 | 16 | Activity (Trypanosoma cruzi [18]): Active; Activity (Trypanosoma cruzi [19]): Active; Activity (Trypanosoma cruzi [20]): Active; inhibition (Trypanosoma cruzi [22]): 70%; Activity (Trypanosoma cruzi [24]): Active; inhibition (INH) (Trypanosoma cruzi [26]): 19%; inhibition (INH) (Trypanosoma cruzi [27]): 23%; Activity [28]: 23.4 U/mg
5 | CCCCCCCCN1CCNCc2cc([nH]n2)CNCCN(CCCCCCCC)CCNCc2cc(n[nH]2)CNCC1 | 46.4 | 20.8 | 18.4 | 21.5 | 0.5 | 1 | 1.1 | – | – | – | 44.6 | – | – | – | – | – | – | – | 65 | – | Activity [28]: 23.4 U/mg
